Calls of active or inactive are those of the source. The calls are words filed in the database; no cut-off is given here.
Columns and labels:
L1210 [1] = test: In vivo antitumor activity against mouse L1210 cells in prognostic scoring system assessed as survival rate at 100 mg/kg administered as single dose; assay type: functional, organism-based; set-up: dose 100 mg/kg
Summary of the method: (§1)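 L1210 leukaemia in mice, run as an ascites tumour system. Injections were once daily for 9 or 15 days, or as a single dose. Response is the increase in survival time, given as T/C %, treated over untreated controls; a larger value means more activity. Weight change is the treated-group mean minus the control-group mean, in grams.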

L1210 [2] = test: In vivo antitumor activity against mouse L1210 cells in prognostic scoring system assessed as survival rate at 400 mg/kg administered as single dose; assay type: functional, organism-based; set-up: dose 400 mg/kg; summary of the method: as §1
L1210 [3] = test: In vivo antitumor activity against mouse L1210 cells in prognostic scoring system assessed as survival rate at 200 mg/kg administered as single dose; assay type: functional, organism-based; set-up: dose 200 mg/kg; summary of the method: as §1
L1210 [4] = test: In vivo antitumor activity against mouse L1210 cells in prognostic scoring system assessed as tumor growth inhibition at 200 mg/kg administered as single dose (reference value: 10.9 g); assay type: functional; summary of the method: as §1
Musca domestica [5] = test: Toxicity in male house fly at 1% administered in sugar; assay type: organism-based; settings: in vivo, po
[6] = Toxicity in rat allografted with rat Walker 256 cells intramuscularly; assay type: organism-based
L1210 [7] = test: In vivo antitumor activity against mouse L1210 cells in prognostic scoring system assessed as tumor growth inhibition at 100 mg/kg administered as single dose (reference value: 10.9 g); assay type: functional; summary of the method: as §1
L1210 [8] = test: In vivo antitumor activity against mouse L1210 cells in prognostic scoring system assessed as tumor growth inhibition at 400 mg/kg administered as single dose (reference value: 10.9 g); assay type: functional; summary of the method: as §1
L1210 [9] = test: In vivo antitumor activity against mouse L1210 cells in prognostic scoring system assessed as […] at 0.37 mg/kg, qd administered for 15 days relative to control; assay type: functional; settings: L1210, 360 h, read-out: TGI
Rattus norvegicus [10] = test: Toxicity in rat allografted with rat Walker 256 cells intramuscularly assessed as change in body weight at 1.9 mg/kg, qd administered for 5 days; assay type: organism-based; set-up: dose 1.9 mg/kg, route intramuscular; settings: in vivo, im, 120 h
Summary of the method: (§2)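 Walker 256 carcinoma solid-tumour system in rats (parent line, or the line resistant to cytoxan). Dosing was one injection per day for 5 days. Toxicity was taken as the average net body-weight change of the treated group minus the average net weight change of the untreated tumour-bearing controls, in grams.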

L1210 [11] = test: In vivo antitumor activity against mouse L1210 cells in prognostic scoring system assessed as tumor growth inhibition at 1.65 mg/kg administered 3 doses relative to control; assay type: functional
Rattus norvegicus [12] = test: Toxicity in rat allografted with rat Walker 256 cells intramuscularly assessed as change in body weight at 1 mg/kg, qd administered for 5 days; assay type: organism-based; set-up: dose 1 mg/kg, route intramuscular; settings: in vivo, im, 120 h; summary of the method: as §2
Rattus norvegicus [13] = test: Toxicity in rat allografted with rat Walker 256 cells intramuscularly assessed as change in body weight at 0.95 mg/kg, qd administered for 5 days; assay type: organism-based; set-up: dose 0.95 mg/kg, route intramuscular; settings: in vivo, im, 120 h; summary of the method: as §2
Musca domestica [14] = test: Toxicity in male house fly assessed as lowest dose required to cause complete sterility administered in sugar; assay type: organism-based; settings: in vivo, po
W256 [15] = test: Antitumor activity against rat Walker 256 cells intramuscularly allografted in rat assessed as survival rate at 1 mg/kg, qd administered for 5 days; assay type: functional, organism-based; set-up: dose 1 mg/kg
Summary of the method: (§3)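 Rats bearing Walker 256 carcinoma as a solid tumor; lines 1-8 use a cytoxan-resistant Walker 256 subline. Dosed once daily for 5 days. Treated (T) and untreated control (C) groups are compared, and the response is given as T/C percentage, reflecting increase in survival time. Host weight change is the average weight change of the test group minus that of the controls, in grams.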

Rattus norvegicus [16] = test: Toxicity in rat allografted with rat Walker 256 cells intramuscularly assessed as change in body weight at 0.47 mg/kg, qd administered for 5 days; assay type: organism-based; set-up: dose 0.47 mg/kg, route intramuscular; settings: in vivo, im, 120 h; summary of the method: as §2
W256 [17] = test: Antitumor activity against rat Walker 256 cells intramuscularly allografted in rat assessed as tumor growth inhibition at 0.47 mg/kg, qd administered for 5 days relative to control; assay type: functional; settings: W256, im, 120 h, route intramuscular, read-out: TGI
Summary of the method: (§4)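 Dosed once daily for 5 days. Response is tumor progression in treated (T) versus untreated control (C) animals, expressed as T/C percentage. Host weight change is reported as the average net weight change of the test group minus that of the controls, in grams.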

L1210 [18] = test: In vivo antitumor activity against mouse L1210 cells in prognostic scoring system assessed as survival rate at 1.5 mg/kg, qd administered for 15 days; assay type: functional, organism-based; set-up: dose 1.5 mg/kg; summary of the method: as §1
W256 [19] = test: Antitumor activity against rat Walker 256 cells intramuscularly allografted in rat assessed as tumor growth inhibition at 0.23 mg/kg, qd administered for 5 days relative to control; assay type: functional; settings: W256, im, 120 h, route intramuscular, read-out: TGI; summary of the method: as §4
W256 [20] = test: Antitumor activity against rat Walker 256 cells intramuscularly allografted in rat assessed as tumor growth inhibition at 1.9 mg/kg, qd administered for 5 days relative to control; assay type: functional; settings: W256, im, 120 h, route intramuscular, read-out: TGI
Summary of the method: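 Walker 256 carcinoma grown as a solid tumour in rats, with one injection daily for 5 days. Response is given as T/C %, the treated-group measure over the untreated-control tumour measure; a smaller value means more activity. Host toxicity is the mean net weight change of treated minus control animals, in grams.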

W256 [21] = test: Antitumor activity against rat Walker 256 cells intramuscularly allografted in rat assessed as survival rate at 0.47 mg/kg, qd administered for 5 days; assay type: functional, organism-based; set-up: dose 0.47 mg/kg; summary of the method: as §3
L1210 [22] = test: In vivo antitumor activity against mouse L1210 cells in prognostic scoring system assessed as survival rate at 0.75 mg/kg, qd administered for 15 days; assay type: functional, organism-based; set-up: dose 0.75 mg/kg; summary of the method: as §1
L1210 [23] = test: In vivo antitumor activity against mouse L1210 cells in prognostic scoring system assessed as tumor growth inhibition at 0.6 mg/kg administered 9 doses relative to control; assay type: functional
L1210 [24] = test: In vivo antitumor activity against mouse L1210 cells in prognostic scoring system assessed as survival rate at 3 mg/kg, qd administered for 15 days; assay type: functional, organism-based; set-up: dose 3 mg/kg; summary of the method: as §1
W256 [25] = test: Antitumor activity against rat Walker 256 cells intramuscularly allografted in rat assessed as tumor growth inhibition; assay type: functional; settings: W256, im; summary of the method: as §4
Musca domestica [26] = test: Toxicity in male house fly assessed as lowest dose required to cause complete sterility administered in food; assay type: organism-based; settings: in vivo, po
[27] = Therapeutic index, ratio of LD50 for rat allografted with rat Walker 256 cells to ED10 for antitumor activity against rat Walker 256 cells intramuscularly allografted in rat; assay type: cell-based; settings: read-out: TI
Summary of the method: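 Therapeutic index is LD50/ED10 in the Walker 256 solid tumour system. ED10 is the dose giving a 10% tumour weight reduction, with values extrapolated from dose-response data.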

W256 [28] = test: Antitumor activity against rat Walker 256 cells intramuscularly allografted in rat assessed as survival rate at 0.95 mg/kg, qd administered for 5 days; assay type: functional, organism-based; set-up: dose 0.95 mg/kg; summary of the method: as §3
Rattus norvegicus [29] = test: Toxicity in rat allografted with rat Walker 256 cells intramuscularly assessed as change in body weight at 0.23 mg/kg, qd administered for 5 days; assay type: organism-based; set-up: dose 0.23 mg/kg, route intramuscular; settings: in vivo, im, 120 h; summary of the method: as §2
W256 [30] = test: Antitumor activity against rat Walker 256 cells intramuscularly allografted in rat assessed as survival rate at 0.23 mg/kg, qd administered for 5 days; assay type: functional, organism-based; set-up: dose 0.23 mg/kg; summary of the method: as §3
W256 [31] = test: Antitumor activity against rat Walker 256 cells intramuscularly allografted in rat assessed as tumor growth inhibition at 1 mg/kg, qd administered for 5 days relative to control; assay type: functional; settings: W256, im, 120 h, route intramuscular, read-out: TGI; summary of the method: as §4
W256 [32] = test: Antitumor activity against rat Walker 256 cells intramuscularly allografted in rat assessed as survival rate at 1.9 mg/kg, qd administered for 5 days; assay type: functional, organism-based; set-up: dose 1.9 mg/kg; summary of the method: as §3
W256 [33] = test: Antitumor activity against rat Walker 256 cells intramuscularly allografted in rat assessed as tumor growth inhibition at 0.95 mg/kg, qd administered for 5 days relative to control; assay type: functional; settings: W256, im, 120 h, route intramuscular, read-out: TGI; summary of the method: as §4
L1210 [34] = test: In vivo antitumor activity against mouse L1210 cells in prognostic scoring system assessed as survival rate at 0.37 mg/kg, qd administered for 15 days; assay type: functional, organism-based; set-up: dose 0.37 mg/kg; summary of the method: as §1

Compound: C=CCN(c1ccccc1)P(=O)(N1CC1)N1CC1
- Activity (L1210 [1]): Active
- Activity (L1210 [2]): Active
- Activity (L1210 [3]): Active
- Activity (L1210 [4]): 10.5 g
- Activity (Musca domestica [5]): Non-toxic
- LD50 [6]: > 300 mg/kg
- Activity (L1210 [7]): 10.5 g
- Activity (L1210 [8]): 10.5 g

Compound: C=CCN(CC=C)P(=O)(N1CC1)N1CC1C (stereo not given)
- inhibition in vivo at 0.37 mg/kg (L1210 [9]): 117%
- Activity (Rattus norvegicus [10]): -13 g
- T/C (L1210 [11]): 159%
- Activity (Rattus norvegicus [12]): -9 g
- Activity (Rattus norvegicus [13]): -8 g
- Activity (Musca domestica [14]): 0.25%
- Activity (W256 [15]): Active
- Activity (Rattus norvegicus [16]): 0 g
- inhibition in vivo at 0.47 mg/kg (W256 [17]): 5%
- Activity (L1210 [18]): Active
- inhibition in vivo at 0.23 mg/kg (W256 [19]): 30%
- inhibition in vivo at 1.9 mg/kg (W256 [20]): 0%
- Activity (W256 [21]): Active
- Activity (L1210 [22]): Active
- T/C (L1210 [23]): 189%
- Activity (L1210 [24]): Active
- ED10 (W256 [25]): 0.52 mg/kg
- Activity (Musca domestica [26]): 0.1%
- selectivity ratio [27]: 13
- Activity (W256 [28]): Active
- LD50 [6]: 7 mg/kg
- Activity (Rattus norvegicus [29]): -7 g
- Activity (W256 [30]): Active
- inhibition in vivo at 1 mg/kg (W256 [31]): 2%
- Activity (W256 [32]): Active
- inhibition in vivo at 0.95 mg/kg (W256 [33]): 0%
- Activity (L1210 [34]): Active
